Key:
[1] = target: T1, Tyrosine-protein phosphatase non-receptor type 1 (Homo sapiens, UniProt P18031); assay: Inhibition of recombinant PTP1B (unknown origin) using p-nitrophenyl phosphate as substrate assessed as inhibition of release of p-nitrophenol preincubated for 10 mins measured before substrate addition after 30 mins by spectrophotometry
T1 sequence (P18031 whole entry): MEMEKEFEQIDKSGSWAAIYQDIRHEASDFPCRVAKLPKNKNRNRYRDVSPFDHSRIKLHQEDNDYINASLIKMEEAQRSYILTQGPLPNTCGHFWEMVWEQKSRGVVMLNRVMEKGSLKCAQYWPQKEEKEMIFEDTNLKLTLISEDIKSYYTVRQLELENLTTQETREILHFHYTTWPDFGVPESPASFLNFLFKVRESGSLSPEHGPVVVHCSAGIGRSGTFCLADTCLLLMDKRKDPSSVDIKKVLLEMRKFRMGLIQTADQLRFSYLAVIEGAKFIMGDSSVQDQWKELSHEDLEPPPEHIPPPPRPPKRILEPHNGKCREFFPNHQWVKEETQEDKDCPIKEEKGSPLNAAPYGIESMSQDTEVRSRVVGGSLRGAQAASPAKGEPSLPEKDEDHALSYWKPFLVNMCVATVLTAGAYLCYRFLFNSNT
In short: (§1)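 Enzyme diluted in 25 mM HEPES, 50 mM NaCl, 2.5 mM EDTA, 0.1% BSA, pH 7.2. Inhibitor in DMSO was preincubated with enzyme in 50 mM HEPES, 2.5 mM EDTA, pH 7.0 at 37 C for 10 min. pNPP was then added, 30 min at 37 C, stopped with 2 M Na2CO3, A405 read.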

[2] = target: T2, Tyrosine-protein phosphatase non-receptor type 2 (Homo sapiens, UniProt P17706); assay: Inhibition of TCPTP (unknown origin) using p-nitrophenyl phosphate as substrate assessed as inhibition of release of p-nitrophenol preincubated for 10 mins measured before substrate addition after 30 mins by spectrophotometry; in short: as §1
T2 sequence (P17706 whole entry): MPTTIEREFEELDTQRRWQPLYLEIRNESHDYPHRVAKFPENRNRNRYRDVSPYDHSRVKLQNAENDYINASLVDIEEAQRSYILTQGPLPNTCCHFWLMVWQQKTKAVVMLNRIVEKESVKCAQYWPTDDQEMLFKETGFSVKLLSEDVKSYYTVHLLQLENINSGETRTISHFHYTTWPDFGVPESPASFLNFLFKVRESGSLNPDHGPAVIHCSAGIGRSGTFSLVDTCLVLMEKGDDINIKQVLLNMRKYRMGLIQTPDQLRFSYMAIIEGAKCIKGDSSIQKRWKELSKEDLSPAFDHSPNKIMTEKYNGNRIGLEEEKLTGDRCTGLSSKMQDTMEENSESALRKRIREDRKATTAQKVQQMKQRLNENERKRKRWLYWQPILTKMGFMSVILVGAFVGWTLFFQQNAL

Homo sapiens = organism: Homo sapiens; assay: Selectivity ratio of IC50 for TCPTP (unknown origin) to IC50 for recombinant PTP1B (unknown origin)
In short: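 Ratio of TCPTP IC50 to PTP1B IC50. Both come from the same pNPP hydrolysis assay: 10 min preincubation at 37 C in 50 mM HEPES, 2.5 mM EDTA, pH 7.0, 30 min reaction, Na2CO3 quench, A405. IC50 from 4-parameter logistic fits.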

[3] = target: T3, Tyrosine-protein phosphatase non-receptor type 1 (Homo sapiens) (UniProt P18031); assay: Inhibition of recombinant PTP1B (unknown origin) using p-nitrophenyl phosphate as substrate assessed as inhibition of release of p-nitrophenol preincubated for 10 mins measured before substrate addition at 10 ug/ml after 30 mins by spectrophotometry
T3 sequence (whole entry): T1 sequence (P18031 whole entry)

| IC50 [1] [µM] | IC50 [2] [µM] | Ratio IC50 (Homo sapiens) | inhibition [3] [%] | SMILES |
| --- | --- | --- | --- | --- |
| 6.53 | 14.6 | 2.2 | > 54.7 | CC1(C)CC[C@]2(C(=O)O[C@@H]3O[C@H](CNC(=O)c4ccccc4C(=O)O)[C@@H](O)[C@H](O)[C@H]3O)CC[C@]3(C)C(=CC[C@@H]4[C@@]5(C)CC[C@H](O[C@@H]6O[C@H](CO)[C@H](O)[C@H](O)[C@H]6O)C(C)(C)[C@@H]5CC[C@]43C)[C@@H]2C1 |
| 10.4 | 8.73 | 0.8 | > 54.7 | C[C@@H]1O[C@@H](O[C@H]2CC[C@]3(C)[C@H]4CC=C5[C@@H]6CC(C)(C)CC[C@]6(C(=O)O[C@@H]6O[C@H](CNC(=O)c7ccccc7C(=O)O)[C@@H](O)[C@H](O)[C@H]6O)CC[C@@]5(C)[C@]4(C)CC[C@H]3C2(C)C)[C@@H](O)[C@H](O)[C@@H]1O |
| 0.78 | 2.16 | 2.8 | > 54.7 | CC1(C)CC[C@]2(C(=O)O[C@@H]3O[C@H](CNC(=O)c4ccccc4C(=O)O)[C@@H](O)[C@H](O)[C@H]3O)CC[C@]3(C)C(=CC[C@@H]4[C@@]5(C)CC[C@H](O[C@@H]6O[C@H](CO)[C@@H](O[C@@H]7O[C@H](CO)[C@@H](O)[C@H](O)[C@H]7O)[C@H](O)[C@H]6O)C(C)(C)[C@@H]5CC[C@]43C)[C@@H]2C1 |
| 20.4 | 24.4 | 1.2 | 54.7 | CC1(C)CC[C@]2(C(=O)O[C@@H]3O[C@H](CNC(=O)c4ccccc4C(=O)O)[C@@H](O)[C@H](O)[C@H]3O)CC[C@]3(C)C(=CC[C@@H]4[C@@]5(C)CC[C@H](O)C(C)(C)[C@@H]5CC[C@]43C)[C@@H]2C1 |
| 26.5 | – | – | > 54.7 | C[C@@H]1O[C@@H](O[C@H]2CC[C@]3(C)[C@H]4CC=C5[C@@H]6CC(C)(C)CC[C@]6(C(=O)O[C@@H]6O[C@H](CNC(=O)c7ccccc7C(=O)O)[C@@H](O)[C@H](O)[C@H]6O)CC[C@@]5(C)[C@]4(C)CC[C@H]3C2(C)C)[C@H](O)[C@H](O)[C@H]1O |
| 17.2 | 30.5 | 1.8 | > 54.7 | CC1(C)CC[C@]2(C(=O)O[C@@H]3O[C@H](CNC(=O)c4ccccc4C(=O)O)[C@@H](O)[C@H](O)[C@H]3O)CC[C@]3(C)C(=CC[C@@H]4[C@@]5(C)CC[C@H](O[C@@H]6O[C@H](CO)[C@@H](O)[C@H](O)[C@H]6O)C(C)(C)[C@@H]5CC[C@]43C)[C@@H]2C1 |
| 3.12 | 2.98 | 1 | > 54.7 | CC1(C)CC[C@]2(C(=O)O[C@@H]3O[C@H](CNC(=O)c4ccccc4C(=O)O)[C@@H](O)[C@H](O)[C@H]3O)CC[C@]3(C)C(=CC[C@@H]4[C@@]5(C)CC[C@H](O[C@@H]6O[C@H](CO[C@@H]7O[C@H](CO)[C@@H](O)[C@H](O)[C@H]7O)[C@@H](O)[C@H](O)[C@H]6O)C(C)(C)[C@@H]5CC[C@]43C)[C@@H]2C1 |
| 15.9 | – | – | > 54.7 | CC1(C)CC[C@]2(C(=O)O[C@@H]3O[C@H](CNC(=O)c4ccccc4C(=O)O)[C@@H](O)[C@H](O)[C@H]3O)CC[C@]3(C)C(=CC[C@@H]4[C@@]5(C)CC[C@H](O[C@H]6O[C@H](CO)[C@@H](O)[C@H](O)[C@@H]6O)C(C)(C)[C@@H]5CC[C@]43C)[C@@H]2C1 |
| 16.6 | 15.5 | 0.9 | > 54.7 | CC1(C)CC[C@]2(C(=O)O[C@@H]3O[C@H](CNC(=O)c4ccccc4C(=O)O)[C@@H](O)[C@H](O)[C@H]3O)CC[C@]3(C)C(=CC[C@@H]4[C@@]5(C)CC[C@H](O[C@@H]6OC[C@@H](O)[C@H](O)[C@H]6O)C(C)(C)[C@@H]5CC[C@]43C)[C@@H]2C1 |
| 5.67 | 12.4 | 2.2 | > 54.7 | CC1(C)CC[C@]2(C(=O)O[C@@H]3O[C@H](CNC(=O)c4ccccc4C(=O)O)[C@@H](O)[C@H](O)[C@H]3O)CC[C@]3(C)C(=CC[C@@H]4[C@@]5(C)CC[C@H](O[C@@H]6OC[C@H](O)[C@H](O)[C@H]6O)C(C)(C)[C@@H]5CC[C@]43C)[C@@H]2C1 |
| 1.03 | 4.11 | 4 | > 54.7 | CC1(C)CC[C@]2(C(=O)O[C@@H]3O[C@H](CNC(=O)c4ccccc4C(=O)O)[C@@H](O)[C@H](O)[C@H]3O)CC[C@]3(C)C(=CC[C@@H]4[C@@]5(C)CC[C@H](O[C@@H]6O[C@H](CO)[C@@H](O[C@@H]7O[C@H](CO)[C@H](O)[C@H](O)[C@H]7O)[C@H](O)[C@H]6O)C(C)(C)[C@@H]5CC[C@]43C)[C@@H]2C1 |

Reference: ChEMBL document CHEMBL3232910, “Synthesis and evaluation of several oleanolic acid glycoconjugates as protein tyrosine phosphatase 1B inhibitors” (Eur J Med Chem, 2014)
